We go through one compound from ChEMBL document CHEMBL1817578, “2-({6-[(3R)-3-amino-3-methylpiperidine-1-yl]-1,3-dimethyl-2,4-dioxo-1,2,3,4-tetrahydro-5H-pyrrolo[3,2-d]pyrimidine-5-yl}methyl)-4-fluorobenzonitrile (DSR-12727): a potent, orally active dipeptidyl peptidase IV inhibitor without mechanism-based inactivation of CYP3A” (Bioorg Med Chem, 2011).

SMILES strings stand for the structures. Active and inactive are the calls of the source. The rule behind the calls is not given here.

Data set [1] concerns Rattus norvegicus. Description: Antidiabetic activity in po dosed Zucker fatty rat assessed as reduction of blood glucose level pretreated 30 mins before glucose challenge by oral glucose tolerance test. The format is functional, organism-based. Put shortly:
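Male Zucker fatty rats, 10 weeks old, fasted 24 h, with Zucker lean rats as reference. Oral dose of 0.03–1.0 mg/kg in 0.5% methylcellulose, or vehicle alone, 30 min before oral glucose at 2 g/kg. Tail blood taken at -30, 0, 10, 30, 60 and 120 min and deproteinized with perchloric acid. Glucose measured by colorimetric kit (A505–A700) in duplicate. AUC over 0–120 min; n = 4–9; Dunnett test.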

In data set [2] the target is Dipeptidyl peptidase 8 (Homo sapiens, UniProt Q6V1X1). In words: Inhibition of DPP8.
Sequence of Dipeptidyl peptidase 8 (Q6V1X1 whole entry): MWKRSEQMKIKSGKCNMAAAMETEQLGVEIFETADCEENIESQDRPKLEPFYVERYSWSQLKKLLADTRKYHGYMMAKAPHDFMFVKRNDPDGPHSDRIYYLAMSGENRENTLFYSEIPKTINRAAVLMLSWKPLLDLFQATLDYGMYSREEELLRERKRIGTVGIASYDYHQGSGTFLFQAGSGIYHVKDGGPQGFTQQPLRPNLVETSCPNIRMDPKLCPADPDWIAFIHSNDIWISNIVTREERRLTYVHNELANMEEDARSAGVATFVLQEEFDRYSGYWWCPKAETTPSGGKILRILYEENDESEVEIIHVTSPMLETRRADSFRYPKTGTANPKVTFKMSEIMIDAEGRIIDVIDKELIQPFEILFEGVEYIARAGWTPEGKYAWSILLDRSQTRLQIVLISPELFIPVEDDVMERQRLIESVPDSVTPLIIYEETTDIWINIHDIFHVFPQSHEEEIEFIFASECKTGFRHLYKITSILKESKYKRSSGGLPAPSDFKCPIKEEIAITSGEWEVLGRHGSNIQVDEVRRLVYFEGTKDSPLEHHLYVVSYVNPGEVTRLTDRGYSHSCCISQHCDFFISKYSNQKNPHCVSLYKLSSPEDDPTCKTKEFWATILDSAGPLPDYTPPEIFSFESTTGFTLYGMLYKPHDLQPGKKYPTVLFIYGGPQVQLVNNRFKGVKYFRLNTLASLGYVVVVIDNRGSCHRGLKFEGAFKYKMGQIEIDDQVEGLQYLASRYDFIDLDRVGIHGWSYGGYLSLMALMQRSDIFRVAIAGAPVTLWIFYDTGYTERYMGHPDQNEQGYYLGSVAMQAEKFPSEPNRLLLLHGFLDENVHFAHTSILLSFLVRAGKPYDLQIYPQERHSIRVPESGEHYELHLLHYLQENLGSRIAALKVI
In data set [3] the target is T1, Prolyl endopeptidase (Homo sapiens, UniProt P48147).
T1 sequence (P48147 whole entry): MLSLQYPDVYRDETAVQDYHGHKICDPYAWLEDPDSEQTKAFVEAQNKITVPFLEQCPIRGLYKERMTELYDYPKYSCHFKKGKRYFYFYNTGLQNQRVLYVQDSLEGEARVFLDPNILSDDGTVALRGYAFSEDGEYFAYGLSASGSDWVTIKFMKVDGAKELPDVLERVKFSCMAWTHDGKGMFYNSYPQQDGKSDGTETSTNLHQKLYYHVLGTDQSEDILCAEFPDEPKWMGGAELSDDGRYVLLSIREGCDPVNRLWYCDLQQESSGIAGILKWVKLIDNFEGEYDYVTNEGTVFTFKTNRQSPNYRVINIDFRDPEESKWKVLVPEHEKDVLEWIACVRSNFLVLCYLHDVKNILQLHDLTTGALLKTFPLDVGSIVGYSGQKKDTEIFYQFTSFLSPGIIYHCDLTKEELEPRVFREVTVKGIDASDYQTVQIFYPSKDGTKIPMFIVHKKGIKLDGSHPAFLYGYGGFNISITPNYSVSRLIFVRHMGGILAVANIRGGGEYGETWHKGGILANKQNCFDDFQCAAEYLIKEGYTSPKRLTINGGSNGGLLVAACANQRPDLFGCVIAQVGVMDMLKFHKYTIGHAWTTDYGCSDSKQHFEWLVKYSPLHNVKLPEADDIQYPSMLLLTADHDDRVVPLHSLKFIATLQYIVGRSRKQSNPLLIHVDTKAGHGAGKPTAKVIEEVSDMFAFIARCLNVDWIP
In words: Inhibition of prolyl oligopeptidase.

Data set [4] concerns the target Xaa-Pro aminopeptidase 2 (Homo sapiens, UniProt O43895). In words: Inhibition of aminopeptidase P.
Data set [5] concerns the target T2, Muscarinic acetylcholine receptor M1 (Homo sapiens, UniProt P11229).
T2 sequence (P11229 whole entry): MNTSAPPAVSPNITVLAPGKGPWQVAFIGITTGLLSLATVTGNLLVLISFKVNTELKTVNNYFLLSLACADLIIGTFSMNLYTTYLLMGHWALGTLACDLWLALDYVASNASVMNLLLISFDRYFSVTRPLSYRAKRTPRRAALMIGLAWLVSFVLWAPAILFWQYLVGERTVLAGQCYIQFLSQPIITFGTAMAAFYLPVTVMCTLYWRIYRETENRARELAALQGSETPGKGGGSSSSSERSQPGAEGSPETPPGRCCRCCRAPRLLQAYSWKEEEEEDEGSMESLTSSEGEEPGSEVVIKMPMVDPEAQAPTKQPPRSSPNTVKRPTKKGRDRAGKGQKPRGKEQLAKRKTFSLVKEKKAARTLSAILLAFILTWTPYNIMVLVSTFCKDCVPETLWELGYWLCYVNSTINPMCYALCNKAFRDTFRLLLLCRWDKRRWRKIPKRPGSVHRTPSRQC
In words: Binding affinity to muscarinic receptor 1.

Data set [6] concerns the target T3, Cytochrome P450 1A2 (Homo sapiens, UniProt P05177).
T3 sequence (P05177 whole entry): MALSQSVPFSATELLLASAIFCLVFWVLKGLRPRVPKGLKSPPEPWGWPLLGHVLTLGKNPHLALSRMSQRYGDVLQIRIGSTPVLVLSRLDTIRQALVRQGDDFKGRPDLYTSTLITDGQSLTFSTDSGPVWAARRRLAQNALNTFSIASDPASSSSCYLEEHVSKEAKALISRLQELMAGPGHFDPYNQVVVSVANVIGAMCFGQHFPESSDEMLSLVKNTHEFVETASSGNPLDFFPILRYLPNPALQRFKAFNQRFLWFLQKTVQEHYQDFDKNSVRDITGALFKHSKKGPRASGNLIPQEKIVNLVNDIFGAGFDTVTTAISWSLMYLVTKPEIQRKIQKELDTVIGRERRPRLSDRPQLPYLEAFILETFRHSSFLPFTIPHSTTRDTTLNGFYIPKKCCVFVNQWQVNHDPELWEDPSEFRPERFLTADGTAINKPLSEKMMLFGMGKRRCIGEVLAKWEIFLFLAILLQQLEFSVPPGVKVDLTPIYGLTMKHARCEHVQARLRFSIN
In words: Inhibition of CYP1A2. Type of data set: ADME.

The target in data set [7] is Cytochrome P450 2D6 (Homo sapiens, UniProt P10635). In words: Inhibition of CYP2D6. Type of data set: ADME.
Sequence of Cytochrome P450 2D6 (P10635 whole entry): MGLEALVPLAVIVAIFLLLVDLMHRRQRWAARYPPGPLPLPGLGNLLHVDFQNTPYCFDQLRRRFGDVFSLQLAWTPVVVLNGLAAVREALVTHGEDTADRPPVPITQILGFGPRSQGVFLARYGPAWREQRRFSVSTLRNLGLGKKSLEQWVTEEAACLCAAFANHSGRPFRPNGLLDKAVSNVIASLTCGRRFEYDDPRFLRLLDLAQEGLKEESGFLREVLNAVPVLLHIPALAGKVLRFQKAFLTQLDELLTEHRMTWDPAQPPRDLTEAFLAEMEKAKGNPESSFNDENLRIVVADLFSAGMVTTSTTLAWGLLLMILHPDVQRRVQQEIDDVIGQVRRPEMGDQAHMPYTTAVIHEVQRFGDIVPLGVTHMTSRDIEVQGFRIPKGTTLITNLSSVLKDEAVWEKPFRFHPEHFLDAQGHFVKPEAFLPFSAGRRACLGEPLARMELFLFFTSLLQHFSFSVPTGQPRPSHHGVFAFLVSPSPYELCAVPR
Data set [8] is described as follows: Clearance in rat at 1 mg/kg, iv. Type of data set: ADME, organism-based. Also noted: dose 1 mg/kg, route intravenous. Particulars: in vivo.
A short description of data set [9]: Volume of distribution at steady state in rat at 1 mg/kg, iv. Type of data set: ADME, organism-based. Set-up: dose 1 mg/kg, route intravenous. Particulars: in vivo, read-out: Vdss.
Data set [10] in a line: Half life in rat at 1 mg/kg, iv. The format is ADME, organism-based. Set-up: dose 1 mg/kg, route intravenous. Particulars: in vivo.
Data set [11] is described as follows: Cmax in rat at 3 mg/kg, po. Type of data set: ADME, organism-based. Set-up: dose 3 mg/kg, route oral. Particulars: in vivo.
A short description of data set [12]: Clearance in dog at 1 mg/kg, iv. The format is ADME, organism-based, Canis lupus familiaris. Also noted: dose 1 mg/kg, route intravenous. Particulars: in vivo.
A short description of data set [13]: Half life in dog at 1 mg/kg, iv. Set-up: dose 1 mg/kg, route intravenous. Type of data set: ADME, organism-based, Canis lupus familiaris. Particulars: in vivo.
A short description of data set [14]: Half life in dog at 3 mg/kg, po. Type of data set: ADME, organism-based, Canis lupus familiaris. Also noted: dose 3 mg/kg, route oral. Particulars: in vivo.
Data set [15] can be described thus: Half life in monkey at 1 mg/kg, iv. The format is ADME, organism-based, Macaca mulatta. Set-up: dose 1 mg/kg, route intravenous. Particulars: rhesus monkey, in vivo.
Data set [16] is described as follows: Plasma protein binding in monkey. The format is ADME, cell-free, Macaca mulatta. Particulars: rhesus monkey, read-out: PPB (converted).
For data set [17], the system named is Rattus norvegicus. In words: In vivo inhibition of DPP4 in Zucker fatty rat plasma assessed as AMC production at 3 mg/kg, po after 3 hrs by fluorescence microplate reader analysis. Also noted: dose 3 mg/kg. The format is functional, organism-based. The method in brief: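 Male Zucker fatty rats, 9 weeks old, fasted 24 h and kept fasted to 12 h post-dose; test compound solution given by oral gavage at 1.0 or 3.0 mg/kg. Blood sampled at -0.5 h and 0.25–24 h. Plasma DPP-4 measured as AMC release from Gly-Pro-MCA (100 µmol/L working solution), pH 7.8 HEPES buffer, Ex 380/Em 460 nm for 3 min, AMC calibration, duplicates; n = 4–5.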

Data set [18] can be described thus: Cmax in Zucker fatty rat at 3 mg/kg, po after 3 hrs. The format is ADME, organism-based. Set-up: dose 3 mg/kg, route oral. Particulars: in vivo.
Data set [19] is described as follows: AUC in Zucker fatty rat at 3 mg/kg, po after 3 hrs. Type of data set: ADME, organism-based. Particulars: plasma. Set-up: time < 3 hr, dose 3 mg/kg, route oral.
Data set [20] in a line: Solubility of the compound in buffered water at pH 1.2 to 6.8. The format is physicochemical. Put shortly: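 Free amine form dissolved in buffered water at pH 1.2, 5.5 and 6.8.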
In data set [21] the test system is Salmonella typhimurium. In words: Genotoxicity in Salmonella Typhimurium by Ames test. The format is toxicity, organism-based. Particulars: salmonella enterica subsp. enterica serovar typhimurium. (In general: The Ames test detects mutagens through reverse mutation in bacteria.)
Data set [22] can be described thus: Toxicity in rat assessed as organ toxicity after 2 weeks repeated dosage. The format is organism-based. Particulars: in vivo. The method in brief:
(§1)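 2-week repeated-dose toxicity study; rats n = 5 per sex, monkeys n = 1 per sex.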

Data set [23] in a line: Toxicity in monkey assessed as organ toxicity after 2 weeks repeated dosage. The format is organism-based, Macaca mulatta. Particulars: rhesus monkey, in vivo. Put shortly:
as §1

Sequence of Xaa-Pro aminopeptidase 2 (O43895 whole entry): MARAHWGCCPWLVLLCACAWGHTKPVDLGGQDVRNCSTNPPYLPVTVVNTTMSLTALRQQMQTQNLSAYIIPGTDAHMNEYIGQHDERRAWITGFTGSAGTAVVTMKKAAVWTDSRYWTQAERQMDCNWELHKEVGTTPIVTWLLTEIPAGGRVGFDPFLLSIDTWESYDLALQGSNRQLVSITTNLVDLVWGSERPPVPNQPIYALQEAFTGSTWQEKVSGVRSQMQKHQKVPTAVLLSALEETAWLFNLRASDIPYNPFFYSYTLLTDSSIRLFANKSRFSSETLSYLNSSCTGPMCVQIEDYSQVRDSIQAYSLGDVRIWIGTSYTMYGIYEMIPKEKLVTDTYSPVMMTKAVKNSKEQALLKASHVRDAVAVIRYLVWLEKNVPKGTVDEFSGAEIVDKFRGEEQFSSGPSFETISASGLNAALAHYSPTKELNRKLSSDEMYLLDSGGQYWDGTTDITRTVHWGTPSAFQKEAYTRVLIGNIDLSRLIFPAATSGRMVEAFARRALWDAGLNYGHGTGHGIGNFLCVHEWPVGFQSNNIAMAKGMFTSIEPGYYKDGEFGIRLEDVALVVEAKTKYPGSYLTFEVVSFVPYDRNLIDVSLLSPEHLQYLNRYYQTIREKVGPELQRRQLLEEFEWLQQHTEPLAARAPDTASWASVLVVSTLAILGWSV

As a reminder, the IC50 is the concentration that inhibits the measured activity by half. Usually clearance stands for a measure of how efficiently the substance is removed, as volume per time. Usually half-life stands for how long it takes for the measured level to halve. As a reminder, the Cmax is the maximum level reached in the sampled fluid or tissue. One may read the AUC as the area under the concentration-time curve, a measure of exposure. A word on the solubility: it is the concentration that dissolves in the medium under given conditions. Broadly, the NOAEL is the highest tested level that showed no adverse finding. As to `Cn1c(=O)c2c(cc(N3CCC[C@@](C)(N)C3)n2Cc2cc(F)ccc2C#N)n(C)c1=O`, the Activity entry in data set [1] was “Dose-dependent effect”; in data set [21], “Non-toxic”. Besides, the IC50 in data set [2] is above 50 µM; in [3], above 50 µM; in data set [4], above 50 µM; in [5], above 10 µM; in data set [6], above 50 µM; in [7], 38 µM. The clearance in data set [8] turned out to be 40 mL/min/kg; in data set [12] it was 29 mL/min/kg. Besides, the Vd in data set [9] amounted to 6.5 L/kg. Also, the half-life in data set [10] was 246 min; in data set [13], 186 min; in data set [14], 234 min; in data set [15] it was 288 min. The Cmax in data set [11] is 76 ng/mL; in data set [18] it was 309 ng/mL. Also, the fraction unbound in data set [16] is 0.31. The inhibition result in data set [17] is “Active”. Further, in data set [19], the AUC at 3 h was determined as 2170 ng·h/mL. Further, the solubility in data set [20] was above 1000 µg/mL. Besides, the NOAEL at 336 h in data set [22] and in data set [23] was 60 mg/kg/day in each case.
